For 25 compounds, Change and Relative potency results are on record in ChEMBL document CHEMBL1122864, “1,2-Dihydro-2-oxo-6-(2,2-dimethylpropyl)-3-pyridinecarboxylic acid, analogues, and derivatives. A new class of oral hypoglycemic agents” (1985).

For assay [1], the species on record is Rattus norvegicus. Put plainly: Hypoglycemic activity in blood glucose at 2 hr (positive control) in the 18-h fasted normal rat. Format: functional. In outline: (§1)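 Sprague-Dawley-derived rats (120–130 g), fasted 18 h, in groups of four. Each got 0.5 mL by stomach tube of test compound (100 mg/kg), tolbutamide (25 mg/kg) or vehicle (carboxymethylcellulose/Polysorbate 80/NaCl/benzyl alcohol in water). Then 1.0 mL 12.5% glucose in 0.9% saline was given s.c. Barbiturate anesthesia at 110 min; vena cava blood drawn 9 min later.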

For assay [2], the species on record is Rattus norvegicus. Description: Hypoglycemic activity in the 18-h fasted normal rat with respect to 1-butyl-3-(p-tolylsulphonyl)urea. Format: functional. In outline:
(§2)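 In 18-h fasted rats (oral dosing, s.c. glucose load), activity was first confirmed, then compounds were retested at half-dose intervals alongside the positive control. Potency relative to tolbutamide came from a parallel line assay.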

Assay [3] concerns Rattus norvegicus. Put plainly: Hypoglycemic activity in blood glucose at 2 hr (treated) in the 18-h fasted normal rat at a dose of 100 mg/kg. Format: functional. In short, it runs like this:
as §1

Assay [4] has as its system Rattus norvegicus. Description: Hypoglycemic activity in the 18-h fasted normal rat with respect to 1-butyl-3-(p-tolylsulphonyl)urea; inactive at 100 mg/kg at the second stage of testing. Set-up: dose 100 mg/kg. The format is functional, organism-based. In outline:
as §2

The species entered for assay [5] is Rattus norvegicus. Description: Hypoglycemic activity in blood glucose at 2 hr (positive control) in the fasted-refed rat. The format is functional. In outline: (§3)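 Fasted-refed model: rats fasted 18 h, then given 2 mL liquid diet by stomach tube, otherwise handled as in the fasted-rat test. Blood glucose % change read at 2 h.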
The species entered for assay [6] is Rattus norvegicus. Description: Hypoglycemic activity in blood glucose at 2 hr (treated) in the fasted-refed rat. Format: functional. In outline:
as §3

Molecules are shown by their SMILES. Active and inactive are the calls of the source. The calls are words filed in the database; no cut-off is given here.

For the compound `CCOC(=O)c1ccc(CC(C)(C)C)nc1O`, the Change in assay [1] was -42%; in assay [3], -54%. For the same compound, the Relative potency in assay [2] is 7.4.

As for `CCC(C)(C)c1ccc(C(=O)O)c(O)n1`, the values for the Change in assay [1] and in assay [3] were -32% and -67%, respectively. This compound came in with a Relative potency in assay [2] of 0.9.

As for `CC(C)Cc1ccc(C(=O)O)c(=O)n1C`, the Change is on record as -22% in assay [1] and -36% in assay [3]. The Relative potency in assay [2] turned out to be 0.6.

For the compound `CC(C)(C)Cc1ccc(CO)c(O)n1`, the Change was -26% in assay [1] and -40% in assay [3]. The compound also returned a Relative potency in assay [2] of 5.3.

On to `CCC(C)(C)Cc1ccc(C(=O)O)c(O)n1`, for which the results for the Change in assay [1] and in assay [3] were -38% and -54%, respectively. Besides, in assay [2], the Relative potency was determined as 3.8.

With `CC(C)(C)Cc1ccnc(O)c1C(=O)O`, the figures for the Change in assay [1] and in assay [3] were -34% and -9%, respectively. The Relative potency result in assay [4] is “inactive”.

For the compound `CCCCCCC(C)(C)Cc1ccc(C(=O)O)c(O)n1`, the Change was -37% in assay [1] and 8% in assay [3]. The Relative potency result in assay [4] was “inactive”.

As to `CC(C)(C)Cc1ccc(C(=O)O)c(O)n1`, the Change is -40% in assay [5], -60% in assay [6], -39% in assay [1] and -59% in assay [3]. In assay [2], this compound had a Relative potency of 13.

Regarding `CC(C)CCc1ccc(C(=O)O)c(O)n1`, the Change is reported as -28% in assay [1] and -4% in assay [3]. Also, the Relative potency entry in assay [4] is “inactive”.

For `CCCCCc1ccc(C(=O)O)c(O)n1`, the results for the Change in assay [1] and in assay [3] were -25% and -2%, respectively. The Relative potency result in assay [4] is “inactive”.

Regarding `O=C(O)c1ccc[nH]c1=O`, the Change is on record as -55% in assay [5], -4% in assay [6], -33% in assay [1] and -26% in assay [3]. Also, the Relative potency in assay [2] is listed as 0.25.

With `CC(C)(C)Cc1ccc(CC(=O)O)c(O)n1`, the Change in assay [1] and in assay [3] was -25% in each case. In addition, the Relative potency in assay [2] is 0.25.

On to `CCCCCCC(C)(C)c1ccc(C(=O)O)c(O)n1`, for which the Change in assay [1] is reported as -37%; in assay [3], 5%. For the same compound, the Relative potency result in assay [4] was “inactive”.

On to `CC(C)(C)Cc1ccc(C(=O)[O-])c(O)n1.[Na+]`, for which the values for the Change in assay [1] and in assay [3] were -26% and -56%, respectively. The compound also registered a Relative potency in assay [2] of 7.9.

As to `Cn1c(CC(C)(C)C)ccc(C(=O)O)c1=O`, the Change was -34% in assay [1] and -3% in assay [3]. Further, in assay [4], the Relative potency result is “inactive”.

As to `Cc1ccc(C(=O)O)c(O)n1`, the Change is reported as -34% in assay [1] and 1% in assay [3]. Also, the Relative potency entry in assay [4] is “inactive”.

In the case of `CC(C)c1ccc(C(=O)O)c(O)n1`, the Change is given as -26% in assay [1] and -23% in assay [3]. Besides, in assay [4], the Relative potency result was “inactive”.

As for `CC(C)(C)c1ccc(C(=O)O)c(O)n1`, the Change in assay [5] is -40%; in assay [6], -58%; in assay [1], -39%; in assay [3] it was -69%. This compound yielded a Relative potency in assay [2] of 1.

With `CC(C)(C)Cc1ccc(C=O)c(O)n1`, the Change in assay [1] and in assay [3] was -47% each time. Further, the Relative potency in assay [2] is 5.9.

For `O=C(O)c1ccc(CC2CCC2)nc1O`, the Change in assay [1] is listed as -37%; in assay [3] it was -14%. In addition, the Relative potency result in assay [4] is “inactive”.

`CC(C)(C)Cc1ccc(C(N)=O)c(O)n1`: the Change in assay [1] is reported as -25%; in assay [3], 30%. In addition, in assay [4], the Relative potency entry is “inactive”.

In the case of `CC(C)(C)Cc1ccc(C(=O)O)cn1`, the Change in assay [1] is on record as -31%; in assay [3], -4%. The Relative potency entry in assay [4] was “inactive”.

For `CC(C)(C)Cc1ccc(-c2nn[nH]n2)c(O)n1`, the Change is on record as -34% in assay [1] and -37% in assay [3]. In addition, in assay [2], the Relative potency was determined as 1.6.

Regarding `CC(C)(C)CC1=NC(=O)CC=C1`, the Change in assay [1] is recorded as -36%; in assay [3], -1%. Moreover, the Relative potency entry in assay [4] was “inactive”.

`CC(C)Cc1ccc(C(=O)O)c(O)n1`: the Change was -48% in assay [5], -54% in assay [6], -34% in assay [1] and -61% in assay [3]. The compound also returned a Relative potency in assay [2] of 1.
